# Hits are enriched below; roughly 1.5% of the tested compounds scored in any of these assays.
# proCasp3 act – procaspase-3 (human) activation; P42574; recombinant procaspase-3 D3A, Ac-DEVD-pNA absorbance 405 nm; activation, % at 8.5 µM; 330,000 compounds, 0.11% hits;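 active means activation above the mean of all tested compounds plus 3 SD, cut at about 21% in these data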;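 further: 0% = DMSO alone and 100% = DMSO wells spiked with extra 5 µM PC-3 D3A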
# Target sequence (P42574 whole entry D9A/D28A/D175A): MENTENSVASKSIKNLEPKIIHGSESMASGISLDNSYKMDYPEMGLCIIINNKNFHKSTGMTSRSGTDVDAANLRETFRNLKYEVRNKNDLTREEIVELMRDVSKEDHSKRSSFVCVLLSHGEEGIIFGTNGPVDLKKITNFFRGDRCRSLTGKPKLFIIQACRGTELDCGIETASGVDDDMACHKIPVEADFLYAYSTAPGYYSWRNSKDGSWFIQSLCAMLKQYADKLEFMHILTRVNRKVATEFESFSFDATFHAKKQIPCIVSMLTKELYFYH
#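 Test system: Procaspase-3 D3A mutant, all three cleavage aspartates alanine | Dosing: Single dose, 8.5 µM nominal compound, 0.8% DMSO | Schedule: 1 h preincubation, 2 h reaction | Technique: 405 nm absorbance of p-nitroaniline, reads at 0 and 120 min | Repeats: One well per compound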
# bovine MsrA act – activators of bovine methionine sulfoxide reductase A; purified bovine MsrA, absorbance read-out; activation, % at 10.6 µM; 360,000 compounds, 0.3% hits; in the data active means activation above about 7.5%;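 further: 0% = vehicle and 100% = reference activator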
# MsrA inh – bovine MsrA inhibition. purified bovine MsrA, absorbance read-out. AID 651718. 360,000 compounds, 0.75% hits. inhibition, % at 15.5 µM; in the data active means inhibition above about 4.5%;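 further: 0% = vehicle wells with enzyme and 100% = reference inhibitor wells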
# proCasp7 act – counter-screen: procaspase-7 (human) activation. P55210. recombinant procaspase-7, Ac-DEVD-pNA absorbance 405 nm; D23A/D198A/D206A triple mutant, cannot self-cleave; scale: DMSO 0, 5 µM enzyme 100. 330,000 compounds, 0.093% hits. activation, % at 8.5 µM;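 active means percent activation above the screen-wide mean plus 3 SD, cut at about 25% in these data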
# Target sequence (P55210 whole entry D23A/D198A/D206A): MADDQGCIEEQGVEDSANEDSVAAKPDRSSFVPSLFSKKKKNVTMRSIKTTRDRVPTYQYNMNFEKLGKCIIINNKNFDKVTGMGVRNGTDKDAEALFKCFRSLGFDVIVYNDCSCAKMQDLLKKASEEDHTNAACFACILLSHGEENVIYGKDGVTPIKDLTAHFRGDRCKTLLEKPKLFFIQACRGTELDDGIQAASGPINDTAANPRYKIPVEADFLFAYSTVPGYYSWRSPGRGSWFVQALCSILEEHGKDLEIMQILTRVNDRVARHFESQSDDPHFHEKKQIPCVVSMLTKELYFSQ
#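 Assay system – Uncleavable procaspase-7 mutant enzyme · Quantity – 2 µM procaspase-7 mutant as dispensed · Times – 1 h preincubation, 2 h reaction · Dosing – single nominal 8.5 µM compound dose, 0.8% DMSO final · Buffer or medium – Zinc-free 50 mM HEPES buffer, pH 7.4, with NaCl and Triton X-100 · Detection – Epi-absorbance of released pNA at 405 nm, two timepoints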
# TbMetRS inhib – Trypanosoma brucei MetRS inhibition. purified T. brucei MetRS, ATP depletion, Kinase-Glo luminescence. inhibition, % at 11.9 µM. 360,000 compounds, 0.4% hits. AID 624268;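 active means inhibition above a per-plate cutoff of the control wells' mean inhibition plus 3 SD, cut at about 5.5% in these data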;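 further: 0% = DMSO wells median and 100% = median of wells with control inhibitor compound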
#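 Dosing: 11.9 µM single point; system: parasite MetRS enzyme; technique: luminescence of leftover ATP; times: 15 min enzyme-compound preincubation, 2 h reaction, 10 min detection, 25 °C; replicates: each compound tested once; read-out basis: percent inhibition relative to median high and low control wells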
# MsrA act confirm – confirmation of bovine methionine sulfoxide reductase A activators; shares compounds with bovine MsrA act; purified bovine MsrA, absorbance read-out; activation, % at 10.6 µM; 1,000 compounds, 12% hits; in the data active means activation above about 4%;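 further: enzyme coupled to thioredoxin and thioredoxin reductase with NADPH; 0% = vehicle wells and 100% = reference activator wells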
# * marks the source's active call; other numbers are inactive results; x = not tested or not shown.
SMILES,proCasp3 act,bovine MsrA act,MsrA inh,proCasp7 act,TbMetRS inhib,MsrA act confirm
CC1(C)OC(=O)C2=C(CC(CCc3ccccc3)OC2c2ccc(Cl)c(Cl)c2)O1 (centres undefined),x,x,-0.5,x,x,x
C(=Nc1ccc(N2CCOCC2)cc1)c1c[nH]c2ccccc12,1.7,11.6*,0.2,-6.2,0.6,0.0
CCC(c1nnnn1C(C)(C)C)N1CCN(C2CCCC2)CC1 (centres undefined),3.8,8.1*,0.2,8.9,-0.2,-0.7
CC(C)[C@H](NC(=O)[C@@H](N)Cc1ccccc1)C(=O)N1CCC2CCN(Cc3ccccc3)CC21 (some centres undefined),x,x,1.0,x,x,x
C=CCN=C1NC(CCc2ccccc2)C(C(=O)OC)=C(C)N1Cc1cccc(C(F)(F)F)c1 (centres undefined),x,x,-0.8,x,x,x
CCN(CC)C(=O)c1sc(NC(=O)c2ccc3c(c2)OCO3)c(C#N)c1C,-5.6,-12.5,1.9,-3.2,-1.2,x
C[C@H]1COc2cccc(NCCO)c2S(=O)(=O)N1,x,x,-0.2,x,x,x
COC1=CC(=O)c2c(ccc3ncnc(N)c23)C1=O,x,35.4*,1.7,x,1.6,30.3*
O=C(Nc1ccc2c(c1)OCCO2)C1c2ccccc2OCC(=O)N1CCc1c[nH]c2ccccc12 (centres undefined),x,8.0*,-0.4,x,0.0,-2.0
CCOC(=O)C1CSCCS(=O)(=O)N1Cc1ccc(C)cc1 (centres undefined),x,x,-0.8,x,x,x
CC1CS(=O)(=O)CCN1N=Cc1ccc([N+](=O)[O-])o1 (centres undefined),-3.8,10.3*,0.3,-10.2,-0.5,-1.7
Cc1ccccc1N=C1NC(=O)/C(=C/c2cccn2C)S1,-14.7,8.1*,1.8,-0.1,0.3,-1.9
COC(=O)c1sc(-c2ccc(Cl)cc2)cc1NC(=O)/C=C/C(=O)O,-6.6,-3.4,1.0,-2.4,0.7,x
CC(C)COc1ccc(C/C(N)=N/n2cnnc2)cc1,4.2,8.0*,-1.0,0.9,0.1,-1.7
Cn1c(=O)c2c(ncn2CC(=O)N/N=C/c2ccco2)n(C)c1=O,0.7,-6.7,1.5,-4.0,-0.6,x
COCCn1nnnc1CN1CCN(c2cccc(C(F)(F)F)c2)CC1,-3.8,8.4*,-1.0,6.4,-1.1,1.2
O=C(CCCn1c(=S)[nH]c2ccc(Br)cc2c1=O)NCc1ccccn1,0.7,-5.0,-0.4,-0.4,0.2,x
Cc1cc(C)c2c(-n3cccc3)c(C(=O)NNS(=O)(=O)c3ccc(Br)cc3)sc2n1,4.1,8.5*,1.3,-7.0,-0.3,-1.9
CC(=O)Nc1ccc(S(=O)(=O)N2c3ccccc3NC(=O)CC2C)c(Cl)c1 (centres undefined),3.8,12.1*,0.0,11.9,-0.6,1.0
COc1ccc(-c2nnc(SCC(=O)NCc3ccco3)o2)cc1,-3.5,-4.1,0.0,-1.7,-0.6,x
O=c1c2ccccc2sn1-c1cccc(Cl)c1,x,11.9*,0.6,x,-0.7,5.8*
O=C(O)CCC(=O)c1ccc(C2CCCCCC2)cc1,x,13.1*,0.7,x,-0.4,0.8
O=C(Nc1ccc(F)cc1F)N1CCCCCC1,-6.5,-6.3,1.9,9.2,-0.6,x
CC(C)(C)c1ccc(C#C[C@@H]2C=C[C@H](O)[C@@H](COC(=O)Nc3ccccc3)O2)cc1,x,x,0.2,x,x,x
Cc1no[n+]([O-])c1COc1cccc(/C=N/Nc2nncn2N)c1,-6.3,11.9*,1.3,-9.6,0.7,-3.1
SMILES,proCasp3 act,bovine MsrA act,MsrA inh,proCasp7 act,TbMetRS inhib,MsrA act confirm
COC(=O)C1=C(C)N(Cc2ccc(C(F)(F)F)cc2)C(=NCc2ccc(C(F)(F)F)cc2)NC1c1cccc(C(F)(F)F)c1 (centres undefined),x,x,-1.6,x,x,x
Cc1ccc(C(=O)ON=C2CCN(S(=O)(=O)c3ccccc3)CC2)cc1,-0.7,7.7*,0.6,0.1,0.2,0.9
Cc1cc(N2CCN(CC(C)(C)O)C[C@@H]2C)ccc1N1CCN(CC(C)(C)O)[C@@H](C)C1,x,x,0.0,x,x,x
O=Nc1ccc(NOC(=O)c2ccccc2Br)cc1,-12.7,10.3*,1.8,-2.9,0.0,-0.9
CCCc1cc(C(=O)Cc2ccc(F)cc2)c(O)cc1O,-8.7,21.5*,1.4,-14.2,-0.2,-1.7
O=c1[nH]c(Nc2ccccc2Cl)cc2ccccc12,-1.8,1.2,-2.5,-3.9,4.3,x
C[C@H]1NS(=O)(=O)c2cccc(Cl)c2O[C@@H]1c1ccccc1,x,x,0.1,x,x,x
CN1CCN(C(c2ccccn2)c2cc(Cl)c3cccnc3c2O)CC1 (centres undefined),0.9,18.0*,1.8,4.8,-0.5,-2.0
COc1cccc(NC(=O)C(C)OC(=O)c2n[nH]c3ccccc23)c1 (centres undefined),7.5,16.1*,-1.2,-3.2,0.1,0.4
CCOc1ccc(C(=O)Nc2cccc(-c3nc4ccccc4[nH]3)c2C)cc1[N+](=O)[O-],1.6,-8.0,-1.2,3.7,-0.5,x
Cc1ccc(S(=O)(=O)N2CCCc3nc(-c4ccccc4)ccc32)cc1,x,x,-0.3,x,x,x
COCCn1c2nc(=O)n(-c3ccccc3)c(=O)c-2nc2ccccc21,x,26.5*,1.1,x,0.1,8.7*
COc1ccc(OC)c(/C=N/N(CCC#N)C2=NS(=O)(=O)c3ccccc32)c1,-0.7,7.9*,0.1,0.4,-0.7,5.3*
CN1NC(=O)c2ccccc2NC1=S,x,x,-0.2,x,x,x
CCOC(=O)C(C)N1N=C(/C=C/c2ccc(C)cc2)CCC1=O (centres undefined),5.4,-13.9,3.0,1.7,-1.3,x
C1CCCC(NC2=NCCO2)CCC1,-10.8,9.5*,x,-10.4,-0.2,-0.1
Cn1c(NCc2ccco2)nc2ccccc21,8.9,-0.5,-0.3,-10.1,0.1,x
CCOC(=O)c1cnc2nc(COc3ccccc3)[nH]n2c1=O,-2.8,11.8*,-1.2,-6.3,-0.1,-2.9
Cc1cccc(NC(=O)c2c(C)cc(=O)oc2C)n1,6.8,13.7*,0.1,-3.1,-0.8,0.0
Cn1c(Oc2ccncc2)nc2cc(-c3ccsc3)sc2c1=O,x,15.1*,2.7,x,-0.2,-2.0
CCOC(=O)C1CSCCS(=O)(=O)N1Cc1cccc(Cl)c1 (centres undefined),x,x,-1.1,x,x,x
COc1ccc2c(c1)[C@@]1(OCCC=C[C@H]1C)C(=O)N2Cc1ccc(F)cc1,x,x,3.1,x,x,x
CC(C)C[C@H]1COc2cc(N3CC[C@@H](O)C3)ccc2S(=O)(=O)N1,x,9.9*,-0.3,x,0.2,0.4
CC(C)c1ccc(Nc2n[nH]c(=S)s2)cc1,x,8.6*,0.8,x,-0.6,0.1
COc1ccc(OC)c(C2/C(=C(/O)c3cnn(-c4ccccc4)c3C)C(=O)C(=O)N2CCN(C)C)c1 (centres undefined),-8.8,-3.2,0.1,2.7,-0.4,x
CC(C)(C)c1ccc(OCCC(=O)NCC(c2cccs2)N2CCOCC2)cc1 (centres undefined),-5.8,13.5*,-1.4,3.1,-0.4,0.7
O=C(NCCc1ccc(Cl)cc1)C(=O)Nc1cc2c3c(c1)CC(=O)N3CCC2,-1.4,16.7*,0.1,1.4,-0.4,-1.9
